Source: ChEMBL document CHEMBL4118097, “Selective Inhibitors of Dual Leucine Zipper Kinase (DLK, MAP3K12) with Activity in a Model of Alzheimer's Disease” (J Med Chem, 2017)

Experiments:
[1] = target: Gamma-aminobutyric acid type B receptor subunit 1 (Homo sapiens) (UniProt Q9UBS5); assay: Binding affinity to GABA-B1b (unknown origin) at 10 uM relative to control
Outline: (§1)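 Broad radioligand-binding and enzyme screening panel covering 42 targets (biogenic amine and neuropeptide receptors, ion channels, neurotransmitter transporters, acetylcholinesterase). Single test concentration of 10 μM. Results expressed as binding relative to control, with a hit defined as >50% of control.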

[2] = target: Serine/threonine-protein kinase NLK (Homo sapiens) (UniProt Q9UBE8); assay: Inhibition of recombinant full length GST-tagged human NLK expressed in baculovirus expression system at 1 uM by FRET assay relative to control
Outline: (§2)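 Single-concentration screen at 1 μM in Life Technologies SelectScreen, across a 220-kinase panel. Z′-LYTE format measures phosphorylation of a labeled peptide by FRET. Results are reported as percent inhibition.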

[3] = target: Adrenergic receptor alpha-1 (Homo sapiens) (UniProt P35348+P25100+P35368); assay: Binding affinity to alpha1 adrenergic receptor (unknown origin) at 10 uM relative to control; assay type: protein assay; outline: as §1
[4] = target: Mitogen-activated protein kinase 9 (Homo sapiens, UniProt P45984); assay: Inhibition of recombinant full length His-tagged human JNK2 ([…]) expressed in baculovirus expression system at 1 uM by FRET assay relative to control
[5] = target: Megakaryocyte-associated tyrosine-protein kinase (Homo sapiens) (UniProt P42679); assay: Inhibition of recombinant full length His-tagged human Hyl cytoplasmic domain expressed in Escherichia coli at 1 uM by FRET relative to control
[6] = target: Protein-tyrosine kinase 6 (Homo sapiens) (UniProt Q13882); assay: Inhibition of recombinant full length His-tagged human Brk cytoplasmic domain expressed in baculovirus expression system at 1 uM by FRET assay relative to control
[7] = target: Dual specificity protein kinase CLK2 (Homo sapiens) (UniProt P49760); assay: Inhibition of recombinant GST-tagged human CLK2 catalytic domain(137 to 498 residues)expressed in baculovirus expression system at 1 uM by FRET assay relative to control
[8] = target: Tyrosine-protein kinase TXK (Homo sapiens) (UniProt P42681); assay: Inhibition of recombinant N-terminal GST-tagged human TXK (260 to 527 residues) expressed in baculovirus expression system at 1 uM by FRET assay relative to control; outline: as §2
[9] = target: Serine/threonine-protein kinase MRCK alpha (Homo sapiens) (UniProt Q5VT25); assay: Inhibition of recombinant His-tagged human MRCKalpha expressed in baculovirus at 1 uM by FRET assay relative to control
Outline: (§3)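 Single-point screen at 1 μM compound in a 220-kinase panel run by Life Technologies (SelectScreen). Z′-LYTE format: phosphorylation of a labeled peptide substrate read by FRET. Values are reported as percent inhibition.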

[10] = target: Substance-P receptor (Homo sapiens) (UniProt P25103); assay: Binding affinity to recombinant human NK1 receptor at 10 uM relative to control; outline: as §1
[11] = target: Receptor-type tyrosine-protein kinase FLT3 (Homo sapiens) (UniProt P36888); assay: Inhibition of recombinant His-tagged human FLT3 cytoplasmic domain expressed in baculovirus expression system at 1 uM by FRET assay relative to control; outline: as §3
[12] = target: Mitogen-activated protein kinase kinase kinase 10 (Homo sapiens, UniProt Q02779); assay: Inhibition of recombinant human full length GST-tagged MLK2 expressed in baculovirus at 1 uM by FRET assay relative to control
[13] = target: Casein kinase II subunit alpha (Homo sapiens) (UniProt P68400); assay: Inhibition of CK2alpha1 (unknown origin) at 1 uM by FRET assay relative to control
[14] = target: GABA-A receptor; alpha-1/beta-2/gamma-2 (Homo sapiens) (UniProt P14867+P47870+P18507); assay: Binding affinity to GABA-A alpha1beta2gamma2 receptor (unknown origin) at 10 uM relative to control; assay type: protein-complex assay; outline: as §1
[15] = target: Protein kinase C theta type (Homo sapiens) (UniProt Q04759); assay: Inhibition of PKCtheta (unknown origin) at 1 uM by FRET assay relative to control
[16] = target: Tyrosine-protein kinase Tec (Homo sapiens) (UniProt P42680); assay: Inhibition of recombinant full length His-tagged human TEC cytoplasmic domain expressed in baculovirus expression system at 1 uM by FRET assay relative to control
Homo sapiens = species on record: Homo sapiens; assay: Binding affinity to GABA-gated chloride channel (unknown origin) receptor at 10 uM relative to control; outline: as §1
[17] = target: Adrenergic receptor alpha-2 (Homo sapiens) (UniProt P08913+P18825+P18089); assay: Binding affinity to alpha2 adrenergic receptor (unknown origin) at 10 uM relative to control; assay type: protein assay; outline: as §1
[18] = target: Myosin light chain kinase (Homo sapiens) (UniProt Q32MK0); assay: Inhibition of recombinant human full length N-terminal GST-tagged caMLCK expressed in baculovirus expression system at 1 uM by FRET assay relative to control
[19] = target: Mitogen-activated protein kinase 13 (Homo sapiens) (UniProt O15264); assay: Inhibition of recombinant full length His-tagged human p38delta expressed in baculovirus expression system at 1 uM by FRET assay relative to control
[20] = target: Rho-associated protein kinase 1 (Homo sapiens) (UniProt Q13464); assay: Inhibition of recombinant N-terminal GST-tagged human ROCK1 catalytic domain (1 to 535 residues) expressed in baculovirus expression system at 1 uM by FRET assay relative to control; outline: as §2
[21] = target: Non-receptor tyrosine-protein kinase TYK2 (Homo sapiens) (UniProt P29597); assay: Inhibition of recombinant N-terminal GST-tagged human TYK2 (833 to 1187 residues) expressed in baculovirus expression system at 1 uM by FRET assay relative to control; outline: as §2
[22] = target: Serine/threonine-protein kinase N1 (Homo sapiens) (UniProt Q16512); assay: Inhibition of full length recombinant GST-tagged human PRK1 expressed in baculovirus expression system at 1 uM by FRET assay relative to control
[23] = target: Mitogen-activated protein kinase 1 (Homo sapiens) (UniProt P28482); assay: Inhibition of recombinant GST-tagged human ERK2 expressed in Escherichia coli at 1 uM by FRET assay relative to control; outline: as §3
[24] = target: Serine/threonine-protein kinase 25 (Homo sapiens) (UniProt O00506); assay: Inhibition of recombinant full length GST-tagged human YSK1 expressed in baculovirus expression system at 1 uM by FRET assay relative to control
[25] = target: CDK8/Cyclin C (Homo sapiens) (UniProt P49336+P24863); assay: Inhibition of recombinant full length His-tagged human CDK8/CyclinC expressed in baculovirus expression system at 1 uM by FRET assay relative to control
[26] = target: Ribosomal protein S6 kinase (Homo sapiens) (UniProt P51812+Q9UBS0+O75676+Q15349+O75582+P23443+Q9UK32+Q15418); assay: Inhibition of recombinant GST-tagged human p70S6K catalytic domain expressed in baculovirus expression system at 1 uM by FRET assay relative to control; outline: as §3
[27] = target: D(1A) dopamine receptor (Homo sapiens) (UniProt P21728); assay: Binding affinity to recombinant full length human D1 dopamine receptor at 10 uM relative to control; outline: as §1

Sequence of Gamma-aminobutyric acid type B receptor subunit 1 (Homo sapiens) (Q9UBS5 whole entry): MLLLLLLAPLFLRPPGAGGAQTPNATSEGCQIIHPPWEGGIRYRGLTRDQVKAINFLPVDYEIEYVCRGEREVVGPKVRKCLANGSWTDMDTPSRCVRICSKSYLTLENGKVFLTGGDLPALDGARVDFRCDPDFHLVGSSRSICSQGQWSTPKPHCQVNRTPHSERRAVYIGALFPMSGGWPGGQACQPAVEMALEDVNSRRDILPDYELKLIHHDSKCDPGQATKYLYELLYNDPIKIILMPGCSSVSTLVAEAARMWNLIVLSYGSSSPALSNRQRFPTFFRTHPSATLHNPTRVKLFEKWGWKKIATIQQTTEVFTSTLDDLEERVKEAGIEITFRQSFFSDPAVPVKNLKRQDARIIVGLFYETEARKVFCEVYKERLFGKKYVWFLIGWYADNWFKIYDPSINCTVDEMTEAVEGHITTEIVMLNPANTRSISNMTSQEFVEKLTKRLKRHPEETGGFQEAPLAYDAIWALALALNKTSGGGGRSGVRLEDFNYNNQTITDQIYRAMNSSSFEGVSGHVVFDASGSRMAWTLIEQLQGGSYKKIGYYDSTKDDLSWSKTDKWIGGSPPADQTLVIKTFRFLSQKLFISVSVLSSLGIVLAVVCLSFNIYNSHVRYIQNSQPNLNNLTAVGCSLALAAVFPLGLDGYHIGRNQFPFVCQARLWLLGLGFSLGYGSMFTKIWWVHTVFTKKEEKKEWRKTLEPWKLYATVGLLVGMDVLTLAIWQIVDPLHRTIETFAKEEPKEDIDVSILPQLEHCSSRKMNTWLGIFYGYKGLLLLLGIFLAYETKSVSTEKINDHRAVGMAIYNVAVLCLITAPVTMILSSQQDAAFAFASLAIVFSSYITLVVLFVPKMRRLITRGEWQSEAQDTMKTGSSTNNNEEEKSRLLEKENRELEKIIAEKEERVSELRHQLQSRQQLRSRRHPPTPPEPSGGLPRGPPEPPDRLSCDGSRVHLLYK
Sequence of Substance-P receptor (Homo sapiens) (P25103 whole entry, the tested form may be a part): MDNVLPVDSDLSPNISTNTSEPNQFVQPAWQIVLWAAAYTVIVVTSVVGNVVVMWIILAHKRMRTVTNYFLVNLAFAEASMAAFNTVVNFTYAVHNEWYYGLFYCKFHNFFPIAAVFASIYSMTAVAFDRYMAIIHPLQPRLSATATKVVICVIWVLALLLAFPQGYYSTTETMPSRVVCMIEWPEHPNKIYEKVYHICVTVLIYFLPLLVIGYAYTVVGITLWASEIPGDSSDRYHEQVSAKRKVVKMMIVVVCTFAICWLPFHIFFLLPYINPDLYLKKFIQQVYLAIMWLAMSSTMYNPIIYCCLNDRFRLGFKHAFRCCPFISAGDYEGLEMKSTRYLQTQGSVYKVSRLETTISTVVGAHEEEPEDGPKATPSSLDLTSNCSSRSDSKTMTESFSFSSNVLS
Sequence of Mitogen-activated protein kinase 13 (Homo sapiens) (O15264 whole entry, the tested form may be a part): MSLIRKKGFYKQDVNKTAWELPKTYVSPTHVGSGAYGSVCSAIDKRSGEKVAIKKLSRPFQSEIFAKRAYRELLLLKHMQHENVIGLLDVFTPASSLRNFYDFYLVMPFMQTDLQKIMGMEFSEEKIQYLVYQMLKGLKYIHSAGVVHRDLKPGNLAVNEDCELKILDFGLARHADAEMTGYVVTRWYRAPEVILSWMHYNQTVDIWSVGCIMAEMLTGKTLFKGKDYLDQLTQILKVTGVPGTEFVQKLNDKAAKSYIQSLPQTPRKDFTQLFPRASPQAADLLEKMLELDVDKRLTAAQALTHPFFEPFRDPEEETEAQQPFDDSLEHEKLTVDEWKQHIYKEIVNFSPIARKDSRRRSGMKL
Sequence of Receptor-type tyrosine-protein kinase FLT3 (Homo sapiens) (P36888 whole entry, the tested form may be a part): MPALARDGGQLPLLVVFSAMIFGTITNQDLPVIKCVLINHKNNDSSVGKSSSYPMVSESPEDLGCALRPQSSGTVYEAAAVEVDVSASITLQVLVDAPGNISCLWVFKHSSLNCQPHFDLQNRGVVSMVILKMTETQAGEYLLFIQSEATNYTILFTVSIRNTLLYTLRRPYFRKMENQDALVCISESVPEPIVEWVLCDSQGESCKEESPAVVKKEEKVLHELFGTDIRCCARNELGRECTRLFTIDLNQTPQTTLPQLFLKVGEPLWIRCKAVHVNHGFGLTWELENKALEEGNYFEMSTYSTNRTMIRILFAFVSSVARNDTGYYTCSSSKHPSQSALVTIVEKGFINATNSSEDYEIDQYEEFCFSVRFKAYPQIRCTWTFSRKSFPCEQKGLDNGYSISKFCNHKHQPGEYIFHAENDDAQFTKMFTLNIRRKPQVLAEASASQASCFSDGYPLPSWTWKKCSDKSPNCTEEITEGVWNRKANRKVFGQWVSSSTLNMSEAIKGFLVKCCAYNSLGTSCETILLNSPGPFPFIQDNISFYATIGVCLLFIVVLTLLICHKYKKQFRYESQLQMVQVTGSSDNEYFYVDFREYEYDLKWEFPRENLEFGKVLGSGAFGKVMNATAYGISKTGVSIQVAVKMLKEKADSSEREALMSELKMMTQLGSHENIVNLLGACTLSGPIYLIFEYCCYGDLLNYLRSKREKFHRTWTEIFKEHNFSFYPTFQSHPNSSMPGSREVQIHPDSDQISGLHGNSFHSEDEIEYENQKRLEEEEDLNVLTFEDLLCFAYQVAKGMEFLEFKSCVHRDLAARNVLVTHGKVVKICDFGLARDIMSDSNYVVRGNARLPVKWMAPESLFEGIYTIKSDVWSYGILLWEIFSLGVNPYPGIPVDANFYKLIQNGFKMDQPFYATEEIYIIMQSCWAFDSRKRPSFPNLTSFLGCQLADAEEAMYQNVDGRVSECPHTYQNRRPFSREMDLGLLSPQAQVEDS
Sequence of Megakaryocyte-associated tyrosine-protein kinase (Homo sapiens) (P42679 whole entry, the tested form may be a part): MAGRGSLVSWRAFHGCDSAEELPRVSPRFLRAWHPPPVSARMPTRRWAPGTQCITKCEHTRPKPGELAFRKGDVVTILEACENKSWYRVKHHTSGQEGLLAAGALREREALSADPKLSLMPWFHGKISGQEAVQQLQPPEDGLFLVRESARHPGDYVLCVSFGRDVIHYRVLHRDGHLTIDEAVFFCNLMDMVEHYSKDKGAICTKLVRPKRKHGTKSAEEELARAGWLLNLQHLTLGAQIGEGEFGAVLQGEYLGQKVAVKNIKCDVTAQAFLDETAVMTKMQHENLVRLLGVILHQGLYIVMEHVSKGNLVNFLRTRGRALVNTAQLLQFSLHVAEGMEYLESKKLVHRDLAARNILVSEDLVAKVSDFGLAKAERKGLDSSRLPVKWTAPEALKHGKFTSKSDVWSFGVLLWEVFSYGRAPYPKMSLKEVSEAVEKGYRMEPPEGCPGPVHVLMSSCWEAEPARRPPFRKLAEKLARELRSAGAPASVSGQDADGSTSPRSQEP
Sequence of Serine/threonine-protein kinase 25 (Homo sapiens) (O00506 whole entry, looked up): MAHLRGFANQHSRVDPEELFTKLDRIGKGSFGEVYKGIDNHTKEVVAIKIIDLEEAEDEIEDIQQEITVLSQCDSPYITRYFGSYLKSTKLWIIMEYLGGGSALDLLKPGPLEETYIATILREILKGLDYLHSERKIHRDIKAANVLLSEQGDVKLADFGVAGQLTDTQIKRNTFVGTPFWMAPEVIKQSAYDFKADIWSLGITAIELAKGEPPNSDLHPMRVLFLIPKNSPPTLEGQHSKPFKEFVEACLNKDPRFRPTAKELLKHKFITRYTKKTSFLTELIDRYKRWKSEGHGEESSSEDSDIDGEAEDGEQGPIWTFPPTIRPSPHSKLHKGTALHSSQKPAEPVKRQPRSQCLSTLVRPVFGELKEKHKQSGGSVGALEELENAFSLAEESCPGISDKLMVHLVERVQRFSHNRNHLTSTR
Sequence of Tyrosine-protein kinase TXK (Homo sapiens) (P42681 whole entry, the tested form may be a part): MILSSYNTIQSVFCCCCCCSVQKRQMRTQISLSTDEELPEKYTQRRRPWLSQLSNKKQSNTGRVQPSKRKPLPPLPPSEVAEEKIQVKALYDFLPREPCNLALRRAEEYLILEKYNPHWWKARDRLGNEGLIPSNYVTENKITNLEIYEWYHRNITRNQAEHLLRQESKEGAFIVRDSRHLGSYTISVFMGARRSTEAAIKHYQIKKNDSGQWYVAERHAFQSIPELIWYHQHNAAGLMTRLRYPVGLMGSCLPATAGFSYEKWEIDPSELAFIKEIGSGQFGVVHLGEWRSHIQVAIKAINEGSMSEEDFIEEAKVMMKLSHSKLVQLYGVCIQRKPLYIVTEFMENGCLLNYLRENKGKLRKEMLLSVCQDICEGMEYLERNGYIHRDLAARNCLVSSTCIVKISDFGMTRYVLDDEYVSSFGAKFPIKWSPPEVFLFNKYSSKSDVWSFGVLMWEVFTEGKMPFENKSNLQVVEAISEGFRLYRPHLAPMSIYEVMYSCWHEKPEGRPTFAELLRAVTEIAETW
Sequence of Serine/threonine-protein kinase NLK (Homo sapiens) (Q9UBE8 whole entry): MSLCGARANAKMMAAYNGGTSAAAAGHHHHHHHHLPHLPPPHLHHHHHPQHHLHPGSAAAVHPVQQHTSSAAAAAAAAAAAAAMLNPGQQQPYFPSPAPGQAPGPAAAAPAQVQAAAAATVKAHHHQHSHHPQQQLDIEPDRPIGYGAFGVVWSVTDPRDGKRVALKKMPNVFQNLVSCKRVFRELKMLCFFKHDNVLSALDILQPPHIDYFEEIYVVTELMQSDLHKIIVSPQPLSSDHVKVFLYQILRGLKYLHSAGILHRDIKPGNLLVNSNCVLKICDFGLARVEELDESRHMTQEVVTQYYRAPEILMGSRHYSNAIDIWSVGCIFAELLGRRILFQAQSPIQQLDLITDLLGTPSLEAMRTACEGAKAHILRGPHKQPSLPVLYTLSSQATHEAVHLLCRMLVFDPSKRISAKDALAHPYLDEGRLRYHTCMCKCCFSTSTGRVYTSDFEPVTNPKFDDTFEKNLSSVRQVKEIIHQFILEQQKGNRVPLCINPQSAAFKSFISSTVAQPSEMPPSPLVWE

SMILES | Activity [1] | inhibition [2] | Activity [3] | inhibition [4] | inhibition [5] | inhibition [6] | inhibition [7] | inhibition [8] | inhibition [9] | Activity [10] | inhibition [11] | inhibition [12] | inhibition [13] | Activity [14] | inhibition [15] | inhibition [16] | Activity (Homo sapiens) | Activity [17] | inhibition [18] | inhibition [19] | also measured
CC(C)n1nc(-c2cnc(N)c(OC(F)(F)F)c2)cc1[C@H]1[C@@H]2CN(C3COC3)C[C@@H]21 | > 50% | -4.5% | > 50% | 4.4% | 7.5% | 7.8% | 17.6% | 4.7% | 0.4% | > 50% | 52.5% | 10.9% | 1.5% | > 50% | 9.3% | -1.5% | > 50% | > 50% | 0.8% | 10.5% | inhibition [20]: 8.8%; inhibition [21]: 10.7%; inhibition [22]: 5.3%; inhibition [23]: 5.2%; inhibition [24]: 8%; inhibition [25]: 9.9%; inhibition [26]: 4.5%; Activity [27]: > 50%
Nc1ncc(-c2cc([C@H]3[C@@H]4CN(C5COC5)C[C@@H]43)n(CC3CC3)n2)cc1C(F)(F)F | > 50% | -4.7% | > 50% | 0.6% | 0.1% | 5.8% | 0.3% | 25.6% | 4.3% | > 50% | 66.5% | 13.2% | 3.5% | > 50% | 0.3% | 4.8% | > 50% | > 50% | 1.3% | 3.8% | inhibition [20]: -7.4%; inhibition [21]: 9.3%; inhibition [22]: -8%; inhibition [23]: 6.3%; inhibition [24]: -3.8%; inhibition [25]: 2.4%; inhibition [26]: 6.9%; Activity [27]: > 50%
